This note sets out measurements from PubChem BioAssay AID463170 (The Scripps Research Institute Molecular Screening Center, 2010).

The target in this test is Cyclin-dependent kinase inhibitor 1 (Homo sapiens) (UniProt P38936). As to the kind of experiment: p21-luciferase fusion stabilization in HeLa – cell-based, luminescence, powder samples, selectivity assay for Wee1 degradation inhibitor project, late-stage follow-up (AID 463170). As to conditions: at 0.1 µM, hits give high values. In outline: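 assay system = HeLa cells transiently expressing a p21-luciferase fusion reporter | schedule = 20 h compound treatment, 37 °C | signal = luminescence of p21-luciferase | evaluation = mean fold change versus DMSO | repeats = four replicate wells per compound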
Cyclin-dependent kinase inhibitor 1 (Homo sapiens), sequence (P38936 whole entry, looked up, the tested form may be a part): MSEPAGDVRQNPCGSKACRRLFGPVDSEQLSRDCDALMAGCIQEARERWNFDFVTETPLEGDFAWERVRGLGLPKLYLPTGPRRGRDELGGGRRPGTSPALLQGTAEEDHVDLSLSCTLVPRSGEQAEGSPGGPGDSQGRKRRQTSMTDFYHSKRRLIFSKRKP

Active and inactive are the calls of the source.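 The calls were made as follows: active = fold change of 10 or more over vehicle in p21 reporter light; inactive = fold change below 10.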

For the compound `O=[N+]([O-])c1cccc2[nH]c(CNc3nc(N4CCOCC4)nc4c3ncn4-c3ccsc3)nc12`, the fold change was 3.41 (inactive).
As for `c1ccc2[nH]c(CNc3nc(N4CCOCC4)nc4c3ncn4-c3ccsc3)nc2c1`, the figure is 2.23 (inactive).
